Laboratory results reported in ChEMBL document CHEMBL1131263, “Substituted tetrahydropyrrolo[2,1-b]oxazol-5(6H)-ones and tetrahydropyrrolo[2,1-b]thiazol-5(6H)-ones as hypoglycemic agents” (1998).

Experiment: lowest concentration at which glucose utilized was greater than or equal to 140% of control value tested in a glucose utilization L6 myocyte in vitro assay
Type: functional, Rattus norvegicus
In short: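 Differentiated rat L6 myotubes (day 11 or 13 after plating) exposed 20 h to compound in serum-free DMEM with 15 mM glucose and 1% final DMSO. Tested in quadruplicate at 3, 10, 30, 100, 300 µM. Glucose left in the medium read by glucose oxidase. Value is the lowest concentration giving at least 40% more utilization than control.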

Compound: CC(=O)N(C[C@@H]1CN2C(=O)CC[C@]2(c2ccc(Cl)cc2)O1)c1ccc(Cl)cc1
- Lowest effective concentration for glucose utilization ≥140% of control: >300 µM

Compound: OCc1cc(-c2ccc(Cl)c(Cl)c2)no1
- Lowest effective concentration for glucose utilization ≥140% of control: 30 µM

Compound: CC(C)(C)[C@]12CCC(=O)N1C[C@@H](COc1ccc(Cl)cc1)O2
- Lowest effective concentration for glucose utilization ≥140% of control: >300 µM

Compound: CC(C)(C)[C@]12CCC(=O)N1C[C@H](COc1ccc(Cl)cc1)O2
- Lowest effective concentration for glucose utilization ≥140% of control: >300 µM

Compound: CC(=O)N1CCS[C@@H]1c1ccc(Cl)cc1
- Lowest effective concentration for glucose utilization ≥140% of control: >300 µM

Compound: CC(=O)N1C[C@H](COc2ccc(Cl)cc2)O[C@@H]1c1ccc(Cl)c(Cl)c1
- Lowest effective concentration for glucose utilization ≥140% of control: 30 µM

Compound: O=C1CC[C@]2(c3ccc(Cl)cc3)O[C@H](CO)CN12
- Lowest effective concentration for glucose utilization ≥140% of control: >300 µM

Compound: O=C1CCC[C@]2(c3ccccc3)O[C@@H](COc3ccc(Cl)cc3)CN12
- Lowest effective concentration for glucose utilization ≥140% of control: >300 µM

Compound: COCc1cc(-c2ccc(Cl)cc2)no1
- Lowest effective concentration for glucose utilization ≥140% of control: 100 µM

Compound: CC(C)(C)c1cc(CO)on1
- Lowest effective concentration for glucose utilization ≥140% of control: >300 µM

Compound: O=C1CC[C@]2(c3c[nH]c4ccccc34)O[C@H](COc3ccc(Cl)cc3)CN12
- Lowest effective concentration for glucose utilization ≥140% of control: >300 µM

Compound: CC1(C)C[C@]2(c3ccc(Cl)cc3)O[C@@H](COc3ccc(Cl)cc3)CN2C1=O
- Lowest effective concentration for glucose utilization ≥140% of control: 100 µM

Compound: OCc1cc(-c2ccccc2)no1
- Lowest effective concentration for glucose utilization ≥140% of control: >300 µM

Compound: COC(=O)COC[C@@H]1CN2C(=O)CC[C@]2(c2ccc(Cl)cc2)O1
- Lowest effective concentration for glucose utilization ≥140% of control: >300 µM

Compound: CC(C)C(=O)N1C[C@@H](COc2ccc(Cl)cc2)O[C@@H]1c1ccc(Cl)c(Cl)c1
- Lowest effective concentration for glucose utilization ≥140% of control: 30 µM

Compound: C=CCOC[C@@H]1CN2C(=O)CC[C@]2(c2ccc(Cl)cc2)O1
- Lowest effective concentration for glucose utilization ≥140% of control: >300 µM

Compound: O=C1CC[C@]2(c3ccc(Cl)c(Cl)c3)O[C@H](CSc3ccc(Cl)cc3)CN12
- Lowest effective concentration for glucose utilization ≥140% of control: 100 µM

Compound: O=C1CC[C@]2(c3ccc(Cl)c(Cl)c3)O[C@@H](COc3ccc(Cl)cc3)CN12
- Lowest effective concentration for glucose utilization ≥140% of control: 30 µM

Compound: O=C1CC[C@]2(c3ccc(Cl)c(C(F)(F)F)c3)O[C@@H](COc3ccc(Cl)cc3)CN12
- Lowest effective concentration for glucose utilization ≥140% of control: 300 µM

Compound: O=C1CC[C@]2(c3ccncc3)O[C@@H](COc3ccc(Cl)cc3)CN12
- Lowest effective concentration for glucose utilization ≥140% of control: 100 µM

Compound: CC(=O)N1C[C@@H](COc2ccc(Cl)cc2)O[C@@H]1c1ccc(Cl)cc1
- Lowest effective concentration for glucose utilization ≥140% of control: 100 µM

Compound: CC(=O)N1C[C@@H](COc2ccc(Cl)cc2)O[C@@H]1c1ccc(Cl)c(C(F)(F)F)c1
- Lowest effective concentration for glucose utilization ≥140% of control: 30 µM

Compound: O=C1CCC[C@]2(c3ccc(Cl)cc3)SCCN12
- Lowest effective concentration for glucose utilization ≥140% of control: >300 µM

Compound: O=C(c1ccccc1)N1C[C@H](COc2ccc(Cl)cc2)O[C@@H]1c1ccc(Cl)c(Cl)c1
- Lowest effective concentration for glucose utilization ≥140% of control: 300 µM

Compound: O=C1CC[C@]2(c3cccc4ccccc34)O[C@H](COc3ccc(Cl)cc3)CN12
- Lowest effective concentration for glucose utilization ≥140% of control: >300 µM

Compound: OCc1cc(-c2ccc(Cl)cc2Cl)no1
- Lowest effective concentration for glucose utilization ≥140% of control: 300 µM

Compound: O=C1CC[C@]2(c3ccc(-c4ccccc4)cc3)O[C@@H](COc3ccc(Cl)cc3)CN12
- Lowest effective concentration for glucose utilization ≥140% of control: >300 µM

Compound: O=C(Nc1ccccc1)N1C[C@H](COc2ccc(Cl)cc2)O[C@@H]1c1ccc(Cl)c(Cl)c1
- Lowest effective concentration for glucose utilization ≥140% of control: 30 µM

Compound: COc1ccc([C@H]2O[C@@H](COc3ccc(Cl)cc3)CN2C(C)=O)cc1
- Lowest effective concentration for glucose utilization ≥140% of control: >300 µM

Compound: O=C1CC[C@]2(c3ccc(Cl)cc3)O[C@H](COCCO)CN12
- Lowest effective concentration for glucose utilization ≥140% of control: >300 µM

Compound: O=C1CC[C@]2(c3ccccc3)OC[C@@H](O)CN12
- Lowest effective concentration for glucose utilization ≥140% of control: >300 µM

Compound: CC1(C)C[C@]2(c3ccc(Oc4ccccc4)cc3)O[C@H](COc3ccc(Cl)cc3)CN2C1=O
- Lowest effective concentration for glucose utilization ≥140% of control: 30 µM

Compound: O=C1CC[C@]2(c3ccncc3)O[C@H](COc3ccc(Cl)cc3)CN12
- Lowest effective concentration for glucose utilization ≥140% of control: 30 µM

Compound: C/N=C(\S)N1CCS[C@@H]1c1ccc(Cl)cc1
- Lowest effective concentration for glucose utilization ≥140% of control: 300 µM

Compound: CS(=O)(=O)N1C[C@@H](COc2ccc(Cl)cc2)O[C@@H]1c1ccc(Cl)c(Cl)c1
- Lowest effective concentration for glucose utilization ≥140% of control: 30 µM

Compound: Clc1ccc(OCc2cc(-c3ccc(Cl)cc3)no2)cc1
- Lowest effective concentration for glucose utilization ≥140% of control: >300 µM

Compound: COC(=O)c1cc(CO)on1
- Lowest effective concentration for glucose utilization ≥140% of control: >300 µM

Compound: Cc1cc(CO)on1
- Lowest effective concentration for glucose utilization ≥140% of control: >300 µM

Compound: O=C1CCC[C@]2(c3ccc(Oc4ccccc4)cc3)O[C@H](COc3ccc(Cl)cc3)CN12
- Lowest effective concentration for glucose utilization ≥140% of control: 100 µM

Compound: CNC(=O)N1CCS[C@@H]1c1ccc(Cl)cc1
- Lowest effective concentration for glucose utilization ≥140% of control: 300 µM

Compound: O=C1CC[C@]2(c3ccc(Cl)cc3)O[C@H](CNc3ccc(Cl)cc3)CN12
- Lowest effective concentration for glucose utilization ≥140% of control: >300 µM

Compound: O=C1CC[C@]2(c3ccc(F)cc3)O[C@@H](COc3ccc(Cl)cc3)CN12
- Lowest effective concentration for glucose utilization ≥140% of control: >300 µM

Compound: O=C1CC[C@]2(c3ccc(Cl)cc3)O[C@@H](CCc3ccccc3)CN12
- Lowest effective concentration for glucose utilization ≥140% of control: >300 µM

Compound: O=C1CC[C@]2(c3ccc(Cl)cc3)O[C@@H](CO)CN12
- Lowest effective concentration for glucose utilization ≥140% of control: >300 µM

Compound: OCCc1cc(-c2ccc(Cl)cc2)no1
- Lowest effective concentration for glucose utilization ≥140% of control: 100 µM

Compound: O=C1CC[C@]2(c3ccc(Cl)c(Cl)c3)O[C@H](COc3ccc(Cl)cc3)CN12
- Lowest effective concentration for glucose utilization ≥140% of control: 10 µM

Compound: COc1ccc([C@]23CCC(=O)N2C[C@H](COc2ccc(Cl)cc2)O3)cc1
- Lowest effective concentration for glucose utilization ≥140% of control: >300 µM

Compound: O=C(O)c1cc(CO)on1
- Lowest effective concentration for glucose utilization ≥140% of control: >300 µM

Compound: O=C(Nc1ccccc1)N1C[C@@H](COc2ccc(Cl)cc2)O[C@@H]1c1ccc(Cl)c(Cl)c1
- Lowest effective concentration for glucose utilization ≥140% of control: 30 µM

Compound: O=C1CC[C@]2(c3ccc(Cl)c(C(F)(F)F)c3)O[C@H](COc3ccc(Cl)cc3)CN12
- Lowest effective concentration for glucose utilization ≥140% of control: 10 µM

Compound: O=C1CC[C@]2(c3ccccc3)OC[C@H](O)CN12
- Lowest effective concentration for glucose utilization ≥140% of control: >300 µM

Compound: CC(C)(C)OC[C@@H]1CN2C(=O)CC[C@]2(c2ccc(Cl)cc2)O1
- Lowest effective concentration for glucose utilization ≥140% of control: 300 µM

Compound: C/N=C(\S)N1CCO[C@@H]1c1ccc(Cl)cc1
- Lowest effective concentration for glucose utilization ≥140% of control: >300 µM

Compound: OCc1cc(Cc2ccccc2)no1
- Lowest effective concentration for glucose utilization ≥140% of control: >300 µM

Compound: CNC(=O)N1CCO[C@@H]1c1ccc(Cl)cc1
- Lowest effective concentration for glucose utilization ≥140% of control: >300 µM

Compound: CC1(C)C[C@]2(c3ccc(Cl)cc3)O[C@H](COc3ccc(Cl)cc3)CN2C1=O
- Lowest effective concentration for glucose utilization ≥140% of control: 30 µM

Compound: COc1ccc([C@H]2O[C@H](COc3ccc(Cl)cc3)CN2C(C)=O)cc1
- Lowest effective concentration for glucose utilization ≥140% of control: >300 µM

Compound: O=C1CC[C@]2(c3ccc4oc5ccccc5c4c3)O[C@@H](COc3ccc(Cl)cc3)CN12
- Lowest effective concentration for glucose utilization ≥140% of control: >300 µM

Compound: CS(=O)(=O)N1CCS[C@@H]1c1ccc(Cl)cc1
- Lowest effective concentration for glucose utilization ≥140% of control: 300 µM

Compound: CC1(C)C[C@]2(c3ccc(Oc4ccccc4)cc3)OCCN2C1=O
- Lowest effective concentration for glucose utilization ≥140% of control: 10 µM

Compound: O=C1CC[C@]2(C3CCCCC3)O[C@@H](COc3ccc(Cl)cc3)CN12
- Lowest effective concentration for glucose utilization ≥140% of control: >300 µM

Compound: CC(=O)c1cc(CO)on1
- Lowest effective concentration for glucose utilization ≥140% of control: >300 µM

Compound: CC(C)(O)c1cc(-c2ccc(Cl)cc2)no1
- Lowest effective concentration for glucose utilization ≥140% of control: 100 µM

Compound: O=C1CC[C@]2(c3ccc(Cl)cc3)O[C@H](COc3ccc(Cl)cc3)CCN12
- Lowest effective concentration for glucose utilization ≥140% of control: >300 µM

Compound: COC(=O)N1C[C@@H](COc2ccc(Cl)cc2)O[C@@H]1c1ccc(Cl)c(Cl)c1
- Lowest effective concentration for glucose utilization ≥140% of control: 300 µM

Compound: O=C1CC[C@]2(C3CCCCC3)O[C@H](COc3ccc(Cl)cc3)CN12
- Lowest effective concentration for glucose utilization ≥140% of control: 100 µM

Compound: O=C1CC[C@]2(c3ccc(Cl)c(Cl)c3)O[C@@H](CSc3ccc(Cl)cc3)CN12
- Lowest effective concentration for glucose utilization ≥140% of control: 100 µM

Compound: O=C1CC[C@]2(c3ccc(Cl)cc3)O[C@@H](CNc3ccc(Cl)cc3)CN12
- Lowest effective concentration for glucose utilization ≥140% of control: >300 µM

Compound: O=C(c1ccccc1)N1C[C@@H](COc2ccc(Cl)cc2)O[C@@H]1c1ccc(Cl)c(Cl)c1
- Lowest effective concentration for glucose utilization ≥140% of control: >300 µM

Compound: CC(=O)N1C[C@H](COc2ccc(Cl)cc2)O[C@@H]1c1ccc(Cl)c(C(F)(F)F)c1
- Lowest effective concentration for glucose utilization ≥140% of control: 30 µM

Compound: CS(=O)(=O)N1C[C@H](COc2ccc(Cl)cc2)O[C@@H]1c1ccc(Cl)c(Cl)c1
- Lowest effective concentration for glucose utilization ≥140% of control: 30 µM

Compound: CC(=O)N1C[C@@H](COc2ccc(Cl)cc2)S[C@@H]1c1ccc(Cl)cc1
- Lowest effective concentration for glucose utilization ≥140% of control: 300 µM

Compound: C[C@]12CCC(=O)N1C[C@@H](COc1ccc(Cl)cc1)O2
- Lowest effective concentration for glucose utilization ≥140% of control: >300 µM

Compound: CC(=O)N1C[C@H](COc2ccc(Cl)cc2)S[C@@H]1c1ccc(Cl)cc1
- Lowest effective concentration for glucose utilization ≥140% of control: 30 µM

Compound: O=C1CC[C@]2(c3ccc(Cl)cc3)O[C@H](CCc3ccccc3)CN12
- Lowest effective concentration for glucose utilization ≥140% of control: >300 µM

Compound: O=C1CC[C@]2(c3cccnc3)O[C@@H](COc3ccc(Cl)cc3)CN12
- Lowest effective concentration for glucose utilization ≥140% of control: 300 µM

Compound: O=C1CC[C@]2(c3ccc(Cl)c(Cl)c3)OC(COc3ccc(Cl)cc3)CN12 (single isomer, unassigned)
- Lowest effective concentration for glucose utilization ≥140% of control: >300 µM

Compound: CN(C)C(=N)NC(=N)N.Cl [METFORMIN HYDROCHLORIDE]
- Lowest effective concentration for glucose utilization ≥140% of control: 1000 µM

Compound: Cc1c(C)c2c(c(C)c1O)CCC(C)(COc1ccc(CC3SC(=O)NC3=O)cc1)O2 (centres undefined) [TROGLITAZONE]
- Lowest effective concentration for glucose utilization ≥140% of control: 30 µM
